Assay [1] relates to MDA-MB-231. In words: Induction of methuosis in human MDA-MB-231 cells assessed as increase in vacuole formation at 10 uM after 24 hrs by phase contrast microscopic analysis relative to control. In kind it is functional.
Assay [2] concerns MDA-MB-231. In words: Induction of methuosis in human MDA-MB-231 cells assessed as increase in vacuole formation at 1 uM after 24 hrs by phase contrast microscopic analysis relative to control. In kind it is functional.
The subject of assay [3] is MDA-MB-231. In words: Antiproliferative activity against human MDA-MB-231 cells at 2 uM after 48 hrs in presence of pan-caspase inhibitor Z-VAD-FMK by MTS assay. Format: functional, cell-based. The method in brief:
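Cells pretreated 1 h with 100 µM Z-VAD-FMK, then 2 µM compound (0.1 µM staurosporine as comparator) alone or combined for 48 h; MTS viability, means ± SD of triplicates.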

Assay [4] relates to MDA-MB-231. In words: Induction of methuosis in human MDA-MB-231 cells assessed as increase in vacuole formation at 2 uM after 24 hrs in presence of autophagy inhibitor 3-MA by optical microscopic analysis. In kind it is functional, cell-based. The procedure, abridged:
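Optical microscopy of MDA-MB-231 after 24 h with DMSO, 1 mM 3-MA, 2 µM compound, or both.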

The subject of assay [5] is MDA-MB-231. In words: Induction of mitochondria originated vacuolization in human MDA-MB-231 cells assessed as mitochondrial swelling at 2 uM after 12 hrs by uranyl acetate or lead citrate staining based transmission electron microscopic analysis. In kind it is functional, cell-based. The procedure, abridged: (§1)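 MDA-MB-231 given DMSO or 2 µM for 12 h; fixed in 2.5% glutaraldehyde (0.1 M PBS pH 7.4, 4 °C, 3 h), post-fixed 1% OsO4, ethanol-dehydrated, Spurr's resin embedded; 70 nm sections stained with uranyl acetate or lead citrate, viewed by TEM for organelle swelling.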

Assay [6] concerns MDA-MB-231. In words: Antitumor activity against human MDA-MB-231 cells xenografted in iv dosed Balb/c nude mouse assessed as tumor growth inhibition administered once daily for 13 days measured 6 hrs post last dose. Format: functional, organism-based. The procedure, abridged:
(§2)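 Female BALB/c nude mice (4–6 weeks) injected subcutaneously with 5×10^6 MDA-MB-231 cells; at ~100 mm3 (length×width²×0.5) randomized (n = 6) and dosed iv by tail vein once daily at 5 or 20 mg/kg in 10% Kolliphor HS 15 in saline, or vehicle; tumor volume and weight measured daily; tumors excised 6 h after final dose, H&E stained.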

Assay [7] deals with MDA-MB-231. In words: Induction of methuosis in human MDA-MB-231 cells assessed as late endosomal marker Rab7 on vacuole membranes at 2 uM after 12 hrs by anti-Rab7 staining based immunofluorescent microscopic analysis.
The subject of assay [8] is MDA-MB-231. In words: Induction of apoptosis in human MDA-MB-231 cells assessed as caspase-3 activation at 0.5 to 4 uM after 24 hrs. In kind it is functional, cell-based. The procedure, abridged:
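After 24 h exposure to DMSO, graded compound concentrations or staurosporine, MDA-MB-231 cells were harvested, lysed and caspase 3 activity measured with a commercial activity kit.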

The subject of assay [9] is MDA-MB-231. In words: Induction of methuosis in human MDA-MB-231 cells assessed as increase in vacuole formation at 2 uM after 24 hrs in presence of pan-caspase inhibitor Z-VAD-FMK by optical microscopic analysis. In kind it is functional, cell-based. The method in brief:
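Optical microscopy of MDA-MB-231 after 24 h with DMSO, 100 µM Z-VAD-FMK, 2 µM compound, or both.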

Assay [10] relates to MDA-MB-231. In words: Induction of endoplasmic reticulum originated vacuolization in human MDA-MB-231 cells at 2 uM after 12 hrs by ER-tracker staining based phase contrast fluorescent microscopic analysis. Format: functional, cell-based. The method in brief:
(§3)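 MDA-MB-231 attached overnight on glass-bottom dishes, treated with DMSO or 2 µM for 12 h, then loaded with ER-tracker or Mito-tracker Red; phase-contrast and confocal fluorescence imaging.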

For assay [11], the system named is MDA-MB-231. In words: Antiproliferative activity against human MDA-MB-231 cells at 2 uM after 48 hrs in presence of autophagy inhibitor 3-MA by MTS assay. Format: functional, cell-based. The procedure, abridged: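 MDA-MB-231 given DMSO, 1 mM 3-MA, 2 µM compound, or the combination for 48 h; viability by MTS, means ± SD of triplicate samples.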
In assay [12] the test system is MDA-MB-231. In words: Induction of methuosis in human MDA-MB-231 cells assessed as macropinocytosis at 2 uM after 12 hrs by lucifer yellow CH staining based phase contrast fluorescent microscopic analysis. In kind it is functional, cell-based. The method in brief:
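MDA-MB-231 incubated with 2 µM compound and Lucifer yellow together for 12 h, PBS-washed, imaged by phase contrast and confocal fluorescence.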

For assay [13], the system named is MDA-MB-231. In words: Induction of apoptosis in human MDA-MB-231 cells assessed as PARP cleavage at 0.5 to 4 uM after 24 hrs by Western blot analysis. In kind it is functional, cell-based. The method in brief:
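MDA-MB-231 treated 24 h with DMSO, graded compound concentrations or staurosporine; lysed, equal protein separated by 10–15% SDS-PAGE, PVDF transfer, probed for PARP and cleaved PARP, ECL detection.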

Assay [14] has as its system MDA-MB-231. In words: Induction of methuosis in human MDA-MB-231 cells assessed as macropinocytosis at 2 uM after 12 hrs by lyso-tracker red staining based phase contrast fluorescent microscopic analysis. Format: functional, cell-based. The procedure, abridged:
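MDA-MB-231 treated 2 µM for 12 h, then loaded with Lyso-tracker Red; phase-contrast and confocal fluorescence imaging.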

For assay [15], the system named is MDA-MB-231. In words: Induction of methuosis in human MDA-MB-231 cells xenografted in Balb/c nude mouse assessed as vacuole formation in tumor at 20 mg/kg, iv administered once daily for 13 days measured 6 hrs post last dose by H and E staining based light microscopic method. Format: functional, organism-based. The method in brief:
as §2

The test system of assay [16] is MDA-MB-231. In words: Antiproliferative activity against human MDA-MB-231 cells after 48 hrs by crystal violet staining based microscopic method. In kind it is functional, cell-based. The procedure, abridged: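 MDA-MB-231 seeded, cultured 12 h, medium refreshed, then exposed to 0.1% DMSO or graded compound concentrations for 48 h; fixed in 4% paraformaldehyde 15 min at room temperature, stained with crystal violet, examined by optical microscopy and quantified.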

For assay [17], the system named is MDA-MB-231. In words: Induction of methuosis in human MDA-MB-231 cells assessed as increase in vacuole formation at 2 uM after 24 hrs in presence of necrosis inhibitor necrostatin-1 by optical microscopic analysis. Format: functional, cell-based. The procedure, abridged: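 Optical microscopy of MDA-MB-231 after 24 h with DMSO, 50 µM necrostatin-1, 2 µM compound, or both.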

Assay [18] relates to MDA-MB-231. In words: Induction of mitochondria originated vacuolization in human MDA-MB-231 cells at 2 uM after 12 hrs by Mito-tracker red staining based phase contrast fluorescent microscopic analysis. In kind it is functional, cell-based. The procedure, abridged: as §3
Assay [19] deals with MDA-MB-231. In words: Antiproliferative activity against human MDA-MB-231 cells at 2 uM after 48 hrs in presence of necrosis inhibitor necrostatin-1 by MTS assay. Format: functional, cell-based. The method in brief:
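MDA-MB-231 given DMSO, 50 µM necrostatin-1, 2 µM compound, or combinations for 48 h; viability by MTS, means ± SD of triplicate samples.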

For assay [20], the system named is MDA-MB-231. In words: Induction of endoplasmic reticulum originated vacuolization in human MDA-MB-231 cells assessed as endoplasmic reticulum swelling at 2 uM after 12 hrs by uranyl acetate or lead citrate staining based transmission electron microscopic analysis. Format: functional, cell-based. The procedure, abridged: as §1
The test system of assay [21] is MDA-MB-231. In words: Induction of methuosis in human MDA-MB-231 cells assessed as increase in vacuole formation at 2 uM after 12 to 24 hrs by optical microscopic analysis. Format: functional, cell-based. The method in brief:
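MDA-MB-231 treated with 2 µM and inspected by optical microscopy at successive times (12, 24, 48 h) for vesicle accumulation and vacuole fusion.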

The values below come from ChEMBL document CHEMBL4118249, “Discovery and Identification of Small Molecules as Methuosis Inducers with in Vivo Antitumor Activities” (J Med Chem, 2018).

Molecules are shown by their SMILES. The source made the active and inactive calls. The rule behind the calls is not given here.

As for `COc1cccc(NC(=O)c2ccc(C)c(Nc3cc(-c4cccnc4)nc4[nH]ccc34)c2)c1`, the Activity amounted to 100% in assay [1] and 76.86% in assay [2].
For the compound `Cc1ccc(C(=O)Nc2cc(CN3CCN(C)CC3)cc(C(F)(F)F)c2)cc1Nc1cc(-c2cccnc2)nc2[nH]ccc12`, the Activity amounted to 0% in assay [1] and 0.62% in assay [2].
Take `Cc1ccc(C(=O)N2CCOCC2)cc1Nc1cc(-c2cccnc2)nc2[nH]ccc12`: the Activity in assay [1] and in assay [2] was 0% in each case.
Take `Cc1ccc(NC(=O)c2cccc(C(F)(F)F)c2)cc1Nc1cc(-c2cccnc2)nc2c1ccn2C`: the Activity in assay [1] worked out at 96.27%; in assay [2], 16.08%.
In the case of `Cc1ccc(C(=O)Nc2cccc(C(F)(F)F)c2)cc1Nc1cc(-c2ccncc2)nc2[nH]ccc12`, the values for the Activity in [1] and in assay [2] were 1.94% and 0%, respectively.
The like results for `O=C(Nc1cccc(C(F)(F)F)c1)c1cccc(Nc2cc(-c3cccnc3)nc3[nH]ccc23)c1` were, in that order, 80.23% and 3.78%.
As to `O=C(Nc1cccc(Nc2cc(-c3cccnc3)nc3[nH]ccc23)c1)c1cccc(C(F)(F)F)c1`, the results for the Activity in assay [1] and in [2] were 98.98% and 96.61%, respectively.
Regarding `Cc1ccc(NC(=O)c2cccc(C(F)(F)F)c2)cc1Nc1cc(-c2ccncc2)nc2[nH]ccc12`, the figures for the Activity in assay [1] and in assay [2] were 96.34% and 1.46%, respectively.
The like results for `Cc1ccc(C(=O)Nc2cccc(C(F)(F)F)c2)cc1Nc1cc(-c2cccnc2)nc2c1ccn2C` were, in that order, 70.96% and 3.63%.
The like results for `Cc1ccc(C(=O)Nc2cccc(Cl)c2)cc1Nc1cc(-c2cccnc2)nc2[nH]ccc12` were, in that order, 96.75% and 19.49%.
On to `Cc1ccc(NC(=O)c2cccc(C(F)(F)F)c2)cc1Nc1cc(-c2ccoc2)nc2[nH]ccc12`, for which the values for the Activity in assay [1] and in assay [2] were 0% and 0.24%, respectively.
The like results for `Cc1ccc(NC(=O)c2cccc(C(F)(F)F)c2)cc1Nc1cc(-c2ccsc2)nc2[nH]ccc12` were, in that order, 0.21% and 0%.
On to `Cc1ccc(NC(=O)c2cccc(C(F)(F)F)c2)cc1Nc1cc(-c2cccc(N)c2)nc2[nH]ccc12`, for which the Activity in assay [1] is 1.63%; in assay [2] it was 0.27%.
Regarding `Cc1ccc(C(=O)Nc2cc(C(F)(F)F)cc(C(F)(F)F)c2)cc1Nc1cc(-c2cccnc2)nc2[nH]ccc12`, the Activity in assay [1] and in assay [2] was 0% each time.
`Cc1ccc(NC(=O)c2cccc(C(F)(F)F)c2)cc1Nc1cc(-c2cccc(Cl)c2)nc2[nH]ccc12`: the Activity in assay [1] is reported as 0.33%; in assay [2] it was 0.03%.
Consider `Cc1ccc(NC(=O)c2cccc(C(F)(F)F)c2)cc1Nc1cc(-c2ccccc2)nc2[nH]ccc12`, for which the Activity in [1] and in assay [2] was 0% each time.
For `Cc1ccc(C(=O)Nc2cccc(C(F)(F)F)c2)cc1Nc1cc(-c2cccnc2)nc2[nH]ccc12`, the Activity in assay [1] was 99.42%; in assay [2], 70.29%.
For `Cc1ccc(NC(=O)c2cccc(C(F)(F)F)c2)cc1Nc1cc(-c2cccnc2)nc2[nH]ccc12`, the outcome in assay [3], in assay [4], in assay [7], in assay [9], in [11] and in assay [12] was Active. In addition, the outcome in assay [14], in [15], in [17], in [19] and in assay [21] was Active. Besides, the outcome in assay [5], in assay [8], in [10], in assay [13], in [18] and in assay [20] was inactive. The TGI entry in assay [6] is “Dose-dependent effect”. For the same compound, the Activity entry in assay [16] was “Dose-dependent effect”.
On to `Cc1cccc(NC(=O)c2ccc(C)c(Nc3cc(-c4cccnc4)nc4[nH]ccc34)c2)c1`, for which the Activity in assay [1] was 97.68%; in [2], 11.24%.
Regarding `Cc1cc(NC(=O)c2ccc(C)c(Nc3cc(-c4cccnc4)nc4[nH]ccc34)c2)n(C)n1`, the Activity in [1] was found to be 95.24%; in assay [2], 2.48%.
As for `Cc1ccc(C(=O)Nc2cccc(OC(F)(F)F)c2)cc1Nc1cc(-c2cccnc2)nc2[nH]ccc12`, the values for the Activity in assay [1] and in assay [2] were 99.66% and 38.57%, respectively.
The like results for `Cc1ccc(NC(=S)Nc2cccc(C(F)(F)F)c2)cc1Nc1cc(-c2cccnc2)nc2[nH]ccc12` were, in that order, 87.3% and 1.26%.
